Assay results: PMC3728915 (Chemical science (Royal Society of Chemistry : 2010), 2013)

Key:
[1] = test system: U-937, HeLa, H460, 786-O, and MCF-7; test: 72-hour cytotoxicity across five human cell lines; assay type: cell-based; settings: MTS and SRB cytotoxicity assays
Method in brief: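 Cells were treated with test compound for 72 h. U-937 cells were read by MTS reduction. HeLa, H460, 786-O and MCF-7 cells were read by sulforhodamine B staining. IC50 values are given in nM as the mean with standard deviation, n ≥ 3.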

U-937 cells = test: Annexin V-FITC / propidium iodide apoptosis analysis; assay type: cell-based, human; settings: 24 hours, U-937, 100-times the 72-hour IC50 values
[2] = test system: U-937 and HeLa human cancer cell lines; test: Anticancer activity screen, cell line not given; assay type: cell-based
Method in brief: (§1)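 Human cancer cells were exposed continuously to test compound for 72 h. Viability was read by MTS for U-937 cells and by sulforhodamine B staining for HeLa cells. IC50 values are given in nM as the mean of at least three determinations with standard deviation.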

[3] = test system: U-937 (hystiocytic lymphoma); test: 72-hour MTS cytotoxicity assay in U-937 cells; assay type: cell-based, human; settings: read-out: IC50 (U-937), 72-hour exposure
Method in brief: as §1

[4] = test system: HeLa (cervical carcinoma); test: 72-hour SRB cytotoxicity assay in HeLa cells; assay type: cell-based, human; settings: read-out: IC50 (HeLa), 72-hour exposure
Method in brief: as §1

(+)-chaetocin C [Compound 5]
IC50 / potency range (in words) [1]: subnanomolar | induction of apoptotic cell death (U-937 cells): induce caspase-dependent apoptotic cell death

(+)-gliocladin B [Compound 7]
IC50 ([2]; anticancer activity, cell line not specified): > 10000 nM

CN1C(=O)[C@@]23C[C@]4([C@]56C[C@@]78SS[C@@](CO)(C(=O)N7[C@H]5Nc5ccccc56)N(C)C8=O)c5ccccc5N[C@@H]4N2C(=O)[C@]1(CO)SS3 [Compound 4, (+)-chaetocin A]
IC50 / potency range (in words) [1]: subnanomolar

(+)-12,12'-dideoxyverticillin A [Compound 3]
IC50 [3]: 15.5 nM | IC50 [4]: 7.2 nM

CN1C(=O)C(=O)N2C(=C[C@]3(c4c[nH]c5ccccc45)c4ccccc4N[C@H]23)C1=O [Compound 52, (+)-Gliocladin C]
anticancer activity (in words) ([2]; 72-hour exposure, U-937 and HeLa): complete loss of biological activity
